Assay results reported in ChEMBL document CHEMBL1123490, “Synthesis and biological activities of oligo(8-bromoadenylates) as analogues of 5'-O-triphosphoadenylyl(2'----5')adenylyl(2'----5')adenosine” (J Med Chem, 1986).
Blank lines part the entries; values can stand above or below the compound they belong to.

What was measured:
[1] = molecular target: T1, 2-5A-dependent ribonuclease (Mus musculus, UniProt Q05921); assay: (§1) Compound was tested for activation of RNase L by measuring concentration required for 50% inhibition of protein synthesis in mouse L cell extracts; format: cell-based
T1 sequence (Q05921 whole entry): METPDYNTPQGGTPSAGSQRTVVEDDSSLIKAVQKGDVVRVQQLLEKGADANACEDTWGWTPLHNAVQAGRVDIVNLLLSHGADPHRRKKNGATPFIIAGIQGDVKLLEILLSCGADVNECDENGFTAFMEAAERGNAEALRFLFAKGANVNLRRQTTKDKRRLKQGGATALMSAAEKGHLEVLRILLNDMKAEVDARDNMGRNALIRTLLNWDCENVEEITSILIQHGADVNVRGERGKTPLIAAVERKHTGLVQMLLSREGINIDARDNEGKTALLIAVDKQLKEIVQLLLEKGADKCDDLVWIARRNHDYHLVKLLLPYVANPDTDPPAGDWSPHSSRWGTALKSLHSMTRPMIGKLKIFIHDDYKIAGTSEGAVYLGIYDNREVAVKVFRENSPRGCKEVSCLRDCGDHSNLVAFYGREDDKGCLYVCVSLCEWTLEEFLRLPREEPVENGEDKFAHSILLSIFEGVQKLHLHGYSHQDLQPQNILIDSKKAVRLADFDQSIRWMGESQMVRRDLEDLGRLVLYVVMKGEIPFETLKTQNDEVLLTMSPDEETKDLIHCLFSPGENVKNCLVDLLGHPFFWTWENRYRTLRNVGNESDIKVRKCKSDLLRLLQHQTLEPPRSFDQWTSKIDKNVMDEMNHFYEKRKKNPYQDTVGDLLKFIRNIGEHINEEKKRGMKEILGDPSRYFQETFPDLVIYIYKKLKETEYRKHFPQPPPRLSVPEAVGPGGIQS

[2] = molecular target: T2, 2-5A-dependent ribonuclease (Mus musculus) (UniProt Q05921); assay: as §1; format: cell-based
T2 sequence (whole entry): T1 sequence (Q05921 whole entry)
How it was run: (§2)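 Cell-free translation was run in mouse L cell extract programmed with EMCV RNA, with creatine kinase, amino acids and [3H]leucine added. At set times, aliquots were spotted onto filter disks presoaked in 15% trichloroacetic acid to measure incorporation. The value is the concentration giving 50% inhibition of protein synthesis.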

Mus musculus [3] = species: Mus musculus; assay: Compound measured for the stability in 20% mouse in L cell extracts in the absence ot ATP at 240 min; format: functional, organism-based
Mus musculus [4] = species: Mus musculus; assay: Compound measured for the stability in 20% mouse in L cell extracts in the presence ot ATP at 40 min.; format: functional, organism-based
Mus musculus [5] = species: Mus musculus; assay: Compound measured for the stability in 20% mouse in L cell extracts in the presence ot ATP at 75 min; format: functional, organism-based
[6] = molecular target: T2, 2-5A-dependent ribonuclease (Mus musculus); assay: Binding affinity against 2-5A-dependent RNase L in mouse L cell extracts using ppp5'A2p5'A2'p5'A3'[32P]pCp as a radioactive probe; format: cell-free
How it was run: (§3)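 Crude mouse L cell extract served as the RNase L source, with ppp5'A2'p5'A2'p5'A3'[32P]p5'Cp as the radioactive probe, in a competition binding assay on nitrocellulose. The value is the analogue concentration giving 50% displacement of the probe from the endonuclease–nitrocellulose complex.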

Mus musculus [7] = species: Mus musculus; assay: Compound measured for the stability in 20% mouse in L cell extracts in the presence ot ATP at 12 hr; format: functional, organism-based
Mus musculus [8] = species: Mus musculus; assay: Compound measured for the stability in 20% mouse in L cell extracts in the absence ot ATP at 40 min.; format: functional, organism-based
Mus musculus [9] = species: Mus musculus; assay: Compound measured for the stability in 20% mouse in L cell extracts in the presence ot ATP at 150 min; format: functional
Mus musculus [10] = species: Mus musculus; assay: Compound measured for the stability in 20% mouse in L cell extracts in the absence ot ATP at 12 hr; format: functional
Mus musculus [11] = species: Mus musculus; assay: Compound measured for the stability in 20% mouse in L cell extracts in the absence ot ATP at 150 min; format: functional
Mus musculus [12] = species: Mus musculus; assay: Compound measured for the stability in 20% mouse in L cell extracts in the absence ot ATP at 0 min.; format: functional
Mus musculus [13] = species: Mus musculus; assay: Compound measured for the stability in 20% mouse in L cell extracts in the absence ot ATP at 75 min; format: functional
[14] = molecular target: T2, 2-5A-dependent ribonuclease (Mus musculus); assay: Binding affinity against 2-5A-dependent RNase L in mouse L cell extract using ppp5'A2p5'A2'p5'A3'[32P]pCp as a radioactive probe; format: cell-free; how it was run: as §3
Mus musculus [15] = species: Mus musculus; assay: Compound measured for the stability in 20% mouse in L cell extracts in the presence of ATP at 0 min.; format: functional, organism-based
Mus musculus [16] = species: Mus musculus; assay: Compound measured for the stability in 20% mouse in L cell extracts in the absence of ATP at 30 min; format: functional
Mus musculus [17] = species: Mus musculus; assay: Compound measured for the stability in 20% mouse in L cell extracts in the absence of ATP at 12 hr; format: functional
Mus musculus [18] = species: Mus musculus; assay: Compound measured for the stability in 20% mouse in L cell extracts in the absence of ATP at 0 min; format: functional
Mus musculus [19] = species: Mus musculus; assay: Compound measured for the stability in 20% mouse in L cell extracts in the presence of ATP at 0 min; format: functional, organism-based
Mus musculus [20] = species: Mus musculus; assay: Compound measured for the stability in 20% mouse in L cell extracts in the presence of ATP at 220 min; format: functional, organism-based
Mus musculus [21] = species: Mus musculus; assay: Compound measured for the stability in 20% mouse in L cell extracts in the presence of ATP at 75 min; format: functional, organism-based
Mus musculus [22] = species: Mus musculus; assay: Compound measured for the stability in 20% mouse in L cell extracts in the absence of ATP at 150 min; format: functional
Mus musculus [23] = species: Mus musculus; assay: Compound measured for the stability in 20% mouse in L cell extracts in the presence of ATP at 40 min; format: functional, organism-based
Mus musculus [24] = species: Mus musculus; assay: Compound measured for the stability in 20% mouse in L cell extracts in the absence of ATP at 120 min; format: functional
Mus musculus [25] = species: Mus musculus; assay: Compound measured for the stability in 20% mouse in L cell extracts in the absence of ATP at 240 min; format: functional
Mus musculus [26] = species: Mus musculus; assay: Compound measured for the stability in 20% mouse in L cell extracts in the presence of ATP at 12 hr; format: functional, organism-based
Mus musculus [27] = species: Mus musculus; assay: Compound measured for the stability in 20% mouse in L cell extracts in the absence of ATP at 90 min; format: functional
Mus musculus [28] = species: Mus musculus; assay: Compound measured for the stability in 20% mouse in L cell extracts in the presence of ATP at 120 min; format: functional, organism-based
[29] = molecular target: T2, 2-5A-dependent ribonuclease (Mus musculus); assay: (§4) compound was tested for activation of RNase L by measuring concentration required for 50% inhibition of protein synthesis in mouse L cell extracts; format: cell-based; how it was run: as §2
[30] = molecular target: T1, 2-5A-dependent ribonuclease; assay: as §4; format: cell-based; how it was run: as §2

SMILES: Nc1ncnc2c1ncn2[C@@H]1O[C@H](CO[P@](=O)(O)O[C@@H]2[C@H](O)[C@@H](CO[P@](=O)(O)O[C@@H]3[C@H](O)[C@@H](CO[P@](=O)(O)O[P@@](=O)(O)OP(=O)(O)O)O[C@H]3n3cnc4c(N)ncnc43)O[C@H]2n2cnc3c(N)ncnc32)[C@@H](O)[C@H]1O
- IC50 [1]: 2.3 nM

SMILES: Nc1ncnc2c1ncn2[C@@H]1O[C@H](COP(=O)(O)O[C@@H]2[C@H](O)[C@@H](COP(=O)(O)O[C@@H]3[C@H](O)[C@@H](COP(=O)(O)OP(=O)(O)OP(=O)(O)O)O[C@H]3n3cnc4c(N)ncnc43)O[C@H]2n2cnc3c(N)ncnc32)[C@@H](O)[C@H]1O
- Relative activity [2]: 1

SMILES: Nc1ncnc2c1nc(Br)n2[C@@H]1O[C@H](COP(=O)(O)O[C@@H]2[C@H](O)[C@@H](COP(=O)(O)O[C@@H]3[C@H](O)[C@@H](COP(=O)(O)OP(=O)(O)OP(=O)(O)O)O[C@H]3n3c(Br)nc4c(N)ncnc43)O[C@H]2n2c(Br)nc3c(N)ncnc32)[C@@H](O)[C@H]1O
- IC50 [1]: 150 nM
- Relative activity [2]: 0.015
- Stability (Mus musculus [28]): 36%
- Stability (Mus musculus [18]): 48%
- Stability (Mus musculus [19]): 71%
- Stability (Mus musculus [20]): 16%
- Stability (Mus musculus [21]): 46%
- Stability (Mus musculus [23]): 54%
- Activity [14]: 8e-09
- Relative ability [14]: 0.088
- Stability (Mus musculus [26]): 0%
- Stability (Mus musculus [27]): 3%

SMILES: Nc1ncnc2c1nc(Br)n2[C@H]1O[C@@H](COP(=O)(O)O[C@H]2[C@@H](O)[C@H](COP(=O)(O)O[C@H]3[C@@H](O)[C@H](COP(=O)(O)O[C@H]4[C@@H](O)[C@H](COP(=O)(O)O[C@H]5[C@@H](O)[C@H](COP(=O)(O)O)O[C@@H]5n5c(Br)nc6c(N)ncnc65)O[C@@H]4n4c(Br)nc5c(N)ncnc54)O[C@@H]3n3c(Br)nc4c(N)ncnc43)O[C@@H]2n2c(Br)nc3c(N)ncnc32)[C@H](O)[C@@H]1O
- Relative activity [29]: < 6e-05
- Activity [6]: 3e-09
- Relative ability [6]: 0.23
- IC50 [30]: > 40000 nM

SMILES: Nc1ncnc2c1nc(Br)n2[C@@H]1O[C@H](COP(=O)(O)O[C@@H]2[C@H](O)[C@@H](COP(=O)(O)O[C@@H]3[C@H](O)[C@@H](CO)O[C@H]3n3c(Br)nc4c(N)ncnc43)O[C@H]2n2c(Br)nc3c(N)ncnc32)[C@@H](O)[C@H]1O
- Relative activity [29]: < 5e-05
- Activity [6]: 6e-07
- Relative ability [6]: 0.0012
- IC50 [30]: > 50000 nM

Now from value to compound, other results behind:

- IC50 [1]: 1000 nM
- Relative activity [2]: 0.0023
- Activity [6]: 2e-08
- Relative ability [14]: 0.035
SMILES: Nc1ncnc2c1nc(Br)n2[C@@H]1O[C@H](COP(=O)(O)O[C@@H]2[C@H](O)[C@@H](COP(=O)(O)O[C@@H]3[C@H](O)[C@@H](COP(=O)(O)O)O[C@H]3n3c(Br)nc4c(N)ncnc43)O[C@H]2n2c(Br)nc3c(N)ncnc32)[C@@H](O)[C@H]1O
- Stability (Mus musculus [3]): 76%
- Stability (Mus musculus [4]): 99%
- Stability (Mus musculus [5]): 89%
- Stability (Mus musculus [7]): 53%
- Stability (Mus musculus [8]): 88%
- Stability (Mus musculus [9]): 84%
- Stability (Mus musculus [10]): 22%
- Stability (Mus musculus [11]): 77%
- Stability (Mus musculus [12]): 100%
- Stability (Mus musculus [13]): 82%
- Stability (Mus musculus [15]): 100%

- IC50 [1]: 46 nM
- Relative activity [2]: 0.05
- Activity [6]: 3e-09
- Relative ability [6]: 0.23
SMILES: Nc1ncnc2c1nc(Br)n2[C@@H]1O[C@H](COP(=O)(O)O[C@@H]2[C@H](O)[C@@H](COP(=O)(O)O[C@@H]3[C@H](O)[C@@H](COP(=O)(O)OP(=O)(O)O)O[C@H]3n3c(Br)nc4c(N)ncnc43)O[C@H]2n2c(Br)nc3c(N)ncnc32)[C@@H](O)[C@H]1O
- Stability (Mus musculus [16]): 80%
- Stability (Mus musculus [17]): 0%
- Stability (Mus musculus [18]): 100%
- Stability (Mus musculus [19]): 100%
- Stability (Mus musculus [20]): 70%
- Stability (Mus musculus [21]): 71%
- Stability (Mus musculus [22]): 55%
- Stability (Mus musculus [23]): 87%
- Stability (Mus musculus [24]): 67%
- Stability (Mus musculus [25]): 0%
- Stability (Mus musculus [26]): 47%
- Stability (Mus musculus [27]): 70%

- Relative activity [29]: 0.0033
- Activity [6]: 4e-09
- Relative ability [6]: 0.18
- IC50 [30]: 700 nM
SMILES: Nc1ncnc2c1nc(Br)n2[C@@H]1O[C@H](COP(=O)(O)O[C@@H]2[C@H](O)[C@@H](COP(=O)(O)O[C@@H]3[C@H](O)[C@@H](COP(=O)(O)O[C@@H]4[C@H](O)[C@@H](COP(=O)(O)O)O[C@H]4n4c(Br)nc5c(N)ncnc54)O[C@H]3n3c(Br)nc4c(N)ncnc43)O[C@H]2n2c(Br)nc3c(N)ncnc32)[C@@H](O)[C@H]1O

- Relative activity [29]: < 1e-05
- Activity [6]: 3e-08
- Relative ability [6]: 0.023
- IC50 [30]: > 200000 nM
SMILES: Nc1ncnc2c1nc(Br)n2[C@@H]1O[C@H](COP(=O)(O)O[C@@H]2[C@H](O)[C@@H](COP(=O)(O)O[C@@H]3[C@H](O)[C@@H](COP(=O)(O)O[C@@H]4[C@H](O)[C@@H](CO)O[C@H]4n4c(Br)nc5c(N)ncnc54)O[C@H]3n3c(Br)nc4c(N)ncnc43)O[C@H]2n2c(Br)nc3c(N)ncnc32)[C@@H](O)[C@H]1O
